ChEMBL document CHEMBL2429723, “Design and synthesis of MMP inhibitors with appended fluorescent tags for imaging and visualization of matrix metalloproteinase enzymes” (Bioorg Med Chem Lett, 2013)

Key:
[1] = target: 72 kDa type IV collagenase (Homo sapiens, UniProt P08253); experiment: Inhibition of human recombinant MMP2 using Mca-Lys-Pro-Leu-Gly-Leu-Dpa-Ala-Arg-NH2 as substrate by fluorescence plate reader analysis
Outline: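 rhMMP2 activated with 1 mM APMA in assay buffer (50 mM Tris, 10 mM CaCl2, 150 mM NaCl, 0.05% Brij-35, pH 7.5), 37 °C, 1 h, then diluted to 248 ng/mL. Enzyme and test samples combined at ambient temperature; substrate (25 µM) added to start. Kinetic fluorescence at 320 nm excitation/405 nm emission; blank-subtracted duplicates; IC50 from six-point curves.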

[2] = target: Matrix metalloproteinase-9 (Homo sapiens, UniProt P14780); experiment: Inhibition of human MMP9
[3] = target: Matrix metalloproteinase-14 (Homo sapiens, UniProt P50281); experiment: Inhibition of human recombinant MMP14 using Mca-Lys-Pro-Leu-Gly-Leu-Dpa-Ala-Arg-NH2 as substrate by fluorescence plate reader analysis
Outline: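 Enzyme and test samples combined at ambient temperature; substrate (20 µM) added to start. Kinetic read at 320/405 nm, substrate blank subtracted, duplicates, IC50 from six-point dose-response curves.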

[4] = tested on: MCF7; experiment: Cellular uptake in human MCF7 cells over-expressing MMP14 by confocal microscopy relative to control; type: ADME, cell-based
Outline: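 MMP-14-overexpressing and parental MCF7 cells incubated with the conjugate at 37 °C and imaged by confocal microscopy, parental cells serving as comparison.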

72 kDa type IV collagenase, sequence (P08253 whole entry): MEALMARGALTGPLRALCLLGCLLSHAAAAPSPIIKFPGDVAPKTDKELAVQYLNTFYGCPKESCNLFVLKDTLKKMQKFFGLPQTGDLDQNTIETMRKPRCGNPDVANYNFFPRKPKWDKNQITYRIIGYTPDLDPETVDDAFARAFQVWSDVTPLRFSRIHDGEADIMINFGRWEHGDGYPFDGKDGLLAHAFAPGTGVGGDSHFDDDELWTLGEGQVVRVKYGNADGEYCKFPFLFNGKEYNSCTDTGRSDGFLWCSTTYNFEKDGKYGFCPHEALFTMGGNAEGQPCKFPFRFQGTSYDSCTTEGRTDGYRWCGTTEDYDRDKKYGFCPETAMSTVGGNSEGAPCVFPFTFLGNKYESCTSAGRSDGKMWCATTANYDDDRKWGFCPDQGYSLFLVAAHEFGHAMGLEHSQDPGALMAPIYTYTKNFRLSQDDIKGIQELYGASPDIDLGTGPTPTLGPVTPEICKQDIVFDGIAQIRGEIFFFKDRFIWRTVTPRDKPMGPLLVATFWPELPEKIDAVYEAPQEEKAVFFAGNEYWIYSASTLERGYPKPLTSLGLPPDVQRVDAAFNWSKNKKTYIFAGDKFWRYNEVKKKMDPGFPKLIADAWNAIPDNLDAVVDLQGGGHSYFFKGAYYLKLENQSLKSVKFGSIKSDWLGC
Matrix metalloproteinase-9, sequence (P14780 whole entry): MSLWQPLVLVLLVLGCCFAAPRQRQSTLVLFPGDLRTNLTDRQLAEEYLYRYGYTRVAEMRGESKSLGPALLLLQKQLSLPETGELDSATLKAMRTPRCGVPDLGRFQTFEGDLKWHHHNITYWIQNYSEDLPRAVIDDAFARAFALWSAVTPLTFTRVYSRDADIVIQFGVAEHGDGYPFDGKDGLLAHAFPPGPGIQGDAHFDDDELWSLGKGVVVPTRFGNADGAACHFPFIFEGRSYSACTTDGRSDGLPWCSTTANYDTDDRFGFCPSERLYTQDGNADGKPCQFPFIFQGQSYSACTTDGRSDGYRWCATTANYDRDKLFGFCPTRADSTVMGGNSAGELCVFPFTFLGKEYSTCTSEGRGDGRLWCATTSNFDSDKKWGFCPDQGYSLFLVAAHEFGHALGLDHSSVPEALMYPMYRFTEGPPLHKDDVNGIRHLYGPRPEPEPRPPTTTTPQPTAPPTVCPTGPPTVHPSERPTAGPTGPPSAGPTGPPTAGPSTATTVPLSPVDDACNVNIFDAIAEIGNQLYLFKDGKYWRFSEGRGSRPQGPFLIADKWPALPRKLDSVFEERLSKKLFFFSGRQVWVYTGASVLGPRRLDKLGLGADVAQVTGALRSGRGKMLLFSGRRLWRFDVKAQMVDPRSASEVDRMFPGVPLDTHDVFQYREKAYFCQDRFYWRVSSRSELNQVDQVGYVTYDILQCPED

IC50 [1] [nM] | IC50 [2] [nM] | IC50 [3] [nM] | Drug uptake [4] | Compound
< 1 |  |  |  | O=C(NO)C1(S(=O)(=O)c2ccc(Oc3ccc(OC(F)(F)F)cc3)cc2)CCN(C2CC2)CC1
5.1 | 4.1 |  |  | CC(C)(C)NC(=O)c1nc(N)c(C(=O)NCCC(=O)N2CCC(C(=O)NO)(S(=O)(=O)c3ccc(Oc4ccc(OC(F)(F)F)cc4)cc3)CC2)nc1N
< 1 | < 1 |  |  | Nc1nc(C(=O)N2CCC(C(=O)NO)(S(=O)(=O)c3ccc(Oc4ccc(OC(F)(F)F)cc4)cc3)CC2)c(N)nc1C(=O)N1CCCC1
1.6 | < 1 |  |  | CN(C)c1ncc(N2CCC(C(=O)NO)(S(=O)(=O)c3ccc(Oc4ccc(OC(F)(F)F)cc4)cc3)CC2)nc1C#N
< 1 | < 1 | 100 | Active | N[C@@H](CCCCNC(=O)c1ccc2c(c1)C(=O)OC21c2ccc(O)cc2Oc2cc(O)ccc21)C(=O)N1CCC(C(=O)NO)(S(=O)(=O)c2ccc(Oc3ccc(OC(F)(F)F)cc3)cc2)CC1
2.8 | 1.6 |  |  | CC1(C)C(/C=C/C2=C(N3CCC(C(=O)NO)(S(=O)(=O)c4ccc(Oc5ccc(OC(F)(F)F)cc5)cc4)CC3)C(=C/C=C3/N(CCCCS(=O)(=O)O)c4ccccc4C3(C)C)/CCC2)=[N+](CCCCS(=O)(=O)[O-])c2ccccc21
